Data taken from ChEMBL document CHEMBL1138136, “Aplysamine-1 and related analogs as histamine H3 receptor antagonists” (Bioorg Med Chem Lett, 2006).

Key:
Histamine H3 receptor [1] = target: T1, Histamine H3 receptor (Homo sapiens, UniProt Q9Y5N1); test: Activity against human histamine H3 receptor by histamine induced inhibition of forskolin stimulated cAMP accumulation in SK-N-MC cells; format: functional, cell-based; details: read-out: pA2 (converted)
In short: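 SK-N-MC cells overexpressing human H3 receptor; antagonist-induced rightward shifts of histamine dose–response curves for inhibition of forskolin-stimulated cAMP accumulation measured. pA2 obtained by Schild regression analysis.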

Histamine H3 receptor [2] = target: T1, Histamine H3 receptor; test: Displacement of N-[3H]methylhistamine from human histamine H3 receptor expressed in SK-N-MC cells; format: cell-based
Histamine H3 receptor [3] = target: Histamine H3 receptor (Rattus norvegicus, UniProt Q9QYN8); test: Displacement of N-[3H]methylhistamine from rat histamine H3 receptor in rat cortical hemispheres
Chain of Histamine H3 receptor (Rattus norvegicus, UniProt Q9QYN8) (Q9QYN8 whole entry): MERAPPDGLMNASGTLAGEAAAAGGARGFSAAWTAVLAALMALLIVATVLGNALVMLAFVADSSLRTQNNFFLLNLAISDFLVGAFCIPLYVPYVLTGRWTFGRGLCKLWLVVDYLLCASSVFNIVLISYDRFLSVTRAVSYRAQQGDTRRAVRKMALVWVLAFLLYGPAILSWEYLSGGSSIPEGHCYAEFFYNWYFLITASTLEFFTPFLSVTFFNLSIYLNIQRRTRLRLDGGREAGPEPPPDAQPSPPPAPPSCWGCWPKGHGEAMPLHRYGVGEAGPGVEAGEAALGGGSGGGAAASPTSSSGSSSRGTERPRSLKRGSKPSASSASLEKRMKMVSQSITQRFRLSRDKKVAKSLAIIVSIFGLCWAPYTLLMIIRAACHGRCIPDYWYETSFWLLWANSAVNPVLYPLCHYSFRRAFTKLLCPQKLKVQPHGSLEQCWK

T1 sequence (Q9Y5N1 whole entry): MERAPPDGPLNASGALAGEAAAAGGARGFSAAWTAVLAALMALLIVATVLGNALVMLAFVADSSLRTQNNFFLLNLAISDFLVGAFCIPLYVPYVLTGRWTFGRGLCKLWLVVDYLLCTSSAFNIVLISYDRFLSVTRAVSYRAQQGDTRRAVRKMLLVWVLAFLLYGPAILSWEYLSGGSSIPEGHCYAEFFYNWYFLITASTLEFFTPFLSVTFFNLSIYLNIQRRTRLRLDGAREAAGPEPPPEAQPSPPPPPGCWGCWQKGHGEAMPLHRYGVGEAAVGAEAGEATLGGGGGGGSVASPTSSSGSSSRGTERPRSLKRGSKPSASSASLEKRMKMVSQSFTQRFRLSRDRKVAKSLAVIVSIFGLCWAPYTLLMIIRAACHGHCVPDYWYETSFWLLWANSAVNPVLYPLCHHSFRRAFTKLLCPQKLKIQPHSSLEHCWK

Structure (SMILES)	Kb (Histamine H3 receptor [1]) [nM]	Ki (Histamine H3 receptor [2]) [nM]	Ki (Histamine H3 receptor [3]) [nM]
CN(C)CCCOc1ccc(CN2CCCCC2)cc1	9.33	3	45
CN(C)CCCOc1ccc(CN(C)C)cc1	–	18	255
CN(C)CCCOc1c(Br)cc(CCN(C)C)cc1Br [APLYSAMINE]	–	–	249
CN(C)CCc1ccc(OCCCN2CCCCC2)cc1	0.501	0.5	5
Brc1cc(CN2CCCCC2)cc(Br)c1OCCCN1CCCCC1	7.24	8	57
CCCCN(CCCC)CCCOc1ccc(-c2cn3c(C)cccc3n2)cc1	–	4000	–
c1cc(OCCCN2CCCCC2)ccc1CN1CCCCC1 [JNJ-5207852]	–	–	1
CN(C)CCOc1ccc(CCN(C)C)cc1	–	40	345
CN(C)CCc1ccc(OCCN2CCCCC2)cc1	–	14	50
CN(C)CCCOc1ccc(CCN(C)C)cc1	17	6	89
CN(C)CCCOc1c(Br)cc(CN(C)C)cc1Br	–	36	319
